The results in this text go back to ChEMBL document CHEMBL1129365, “Rational design of novel immunosuppressive drugs: analogues of azathioprine lacking the 6-mercaptopurine substituent retain or have enhanced immunosuppressive effects” (1996).

Assay type in all cases: functional
Assay [1] in a line: Inhibition of lymphocyte proliferation in vitro by 25 uM. To be noted: Homo sapiens.
The nature of assay [2]: Percent inhibition against incorporation of [3H]-thymidine in Human mixed lymphocyte reaction at a concentration of 25 uM.
Assay [3] in a line: Effective dose against inhibitory potency in Human mixed lymphocyte reaction. To be noted: read-out: ED50 (the source's name). The essentials: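 Human MLR: responder lymphocytes and mitomycin-C-treated stimulator lymphocytes, isolated on Ficoll-Metrizoate (10^5 each), cultured in triplicate in RPMI 1640 with 2 mM glutamine, 10 mM HEPES and 20% (final) pooled human AB serum plus drug. Incubation 5 days at 37 °C under 5% CO2/95% air. [3H]thymidine incorporation read; ED50 taken from a graph of ≥4 points, each the mean of 3–10 experiments.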

Assay [4] is described as follows: Percent inhibition against incorporation of [3H]thymidine in Human mixed lymphocyte reaction at a concentration of 10 uM.
A short description of assay [5]: Inhibition of human mixed leukocyte proliferation in vitro; Not determined. To be noted: read-out: ED50 (the source's name).
A short description of assay [6]: Percent inhibition against incorporation of [3H]thymidine in Human mixed lymphocyte reaction at a concentration of 50 uM.

In the case of `Cn1cnc([N+](=O)[O-])c1Sc1nc2cc([N+](=O)[O-])ccc2[nH]1`, testing at 25 µM in assay [1] gave an inhibition of 2%.

With `Cc1ccc2[nH]c(Sc3c([N+](=O)[O-])ncn3C)nc2c1`, the inhibition at 25 µM in assay [1] is 86%.

`COc1cc2nc(Sc3c([N+](=O)[O-])ncn3C)[nH]c2cc1OC` had an inhibition at 25 µM in assay [1] of 94%.

As to `Cn1cnc([N+](=O)[O-])c1Sc1ccccn1`, the inhibition at 25 µM in assay [2] was determined as 76%.

Take `Cn1cnc([N+](=O)[O-])c1SC1=NCCS1`: the inhibition at 25 µM in assay [1] was found to be 100%.

Consider `Cn1cnc([N+](=O)[O-])c1Sc1nc2ccccc2[nH]1`, for which the inhibition at 25 µM in assay [1] stood at 90%.

`COc1ccc(OC)c2[nH]c(Sc3c([N+](=O)[O-])ncn3C)nc12` came in with an inhibition at 25 µM in assay [1] of 41%.

`Cc1cc(C)nc(Sc2c([N+](=O)[O-])ncn2C)n1`: the inhibition at 25 µM in assay [1] worked out at 47%.

`Cn1cnc([N+](=O)[O-])c1Sc1nc2ccccc2o1` showed an inhibition at 25 µM in assay [2] of 87%.

In assay [2], `Cn1cnc([N+](=O)[O-])c1Sc1ccccc1C(=O)O` registered an inhibition at 25 µM of 34%.

For the compound `CCn1c(C)nc([N+](=O)[O-])c1Sc1nccn1C`, the EC50 in assay [3] amounted to 2.9 µM. Further, in assay [1], the inhibition at 25 µM came out at 100%. In assay [4], this compound yielded an inhibition at 10 µM of 98%.

Take `Cn1ccnc1Sc1c([N+](=O)[O-])ncn1C`: the EC50 in assay [3] is 3.15 µM. The compound also gave an inhibition at 25 µM in assay [1] of 100%. This compound yielded an inhibition at 10 µM in assay [4] of 82%.

In the case of `CCn1c(C)nc([N+](=O)[O-])c1Sc1nncn1C`, the EC50 in assay [3] stood at 2.5 µM. The compound further displayed an inhibition at 25 µM in assay [1] of 100%. In assay [4], this compound yielded an inhibition at 10 µM of 98%.

Take `Cn1cnc([N+](=O)[O-])c1Sc1nc[nH]n1`: the EC50 in assay [3] came out at 14 µM. The same compound displayed an inhibition at 25 µM in assay [1] of 58%.

On to `Cn1cnc([N+](=O)[O-])c1Sc1ncc[nH]1`, for which the EC50 in assay [3] came out at 2.8 µM. Moreover, the inhibition at 25 µM in assay [1] came to 100%. This compound also gave an inhibition at 10 µM in assay [4] of 89%.

Take `Cn1cnnc1Sc1c([N+](=O)[O-])ncn1C`: in assay [3], the EC50 stood at 2.7 µM. In assay [1], the inhibition at 25 µM was found to be 100%. In assay [4], the inhibition at 10 µM came out at 98%.

As for `Cn1cnc([N+](=O)[O-])c1Sc1nccc(O)n1`, in assay [1], the inhibition at 25 µM worked out at 29%.

For `Cn1cnc([N+](=O)[O-])c1Sc1ncccn1`, the inhibition at 25 µM in assay [1] was determined as 47%.

On to `Cn1cnc([N+](=O)[O-])c1Sc1[nH]cnc2nc(O)nc1-2`, for which, in assay [5], the EC50 came to 24 µM. In assay [2], the inhibition at 25 µM was 50%.

As to `Cn1cnc([N+](=O)[O-])c1Sc1nc2ccccc2s1`, in assay [2], the inhibition at 25 µM was 27%.

On to `Cc1cc(C)cc(Sc2c([N+](=O)[O-])ncn2C)c1`, for which the inhibition at 25 µM in assay [2] came to 47%.

`CCOC(=O)CSc1c([N+](=O)[O-])ncn1C`: at 25 µM the inhibition in assay [2] was 65%.

In assay [1], `Cn1cnc([N+](=O)[O-])c1Sc1ccccc1N` returned an inhibition at 25 µM of 21%.

Regarding `Cn1cnc([N+](=O)[O-])c1Sc1nc2cc(Cl)c(F)cc2[nH]1`, testing at 50 µM in assay [6] gave an inhibition of 59%.

With `Cn1cnc([N+](=O)[O-])c1Sc1ncnc2[nH]cnc12` [AZATHIOPRINE], in assay [3], the EC50 turned out to be 7.9 µM. In assay [2], this compound came in with an inhibition at 25 µM of 79%.
